Screens from PubChem.
In the library only some 4.9% were active in any assay of this set; here they are far more common.
STAT3 act = STAT3 signaling activation; U3A cells, IL-6 STAT3-luciferase reporter, luminescence; 100% = signal with IL-6 EC80 alone; activation (% of control), % at 5.6 µM; 190,000 compounds, 0.91% hits;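 active means activation above the screen-wide mean of compound activation plus 3 SD, cut at about 130% in these data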;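 further: 0% = background luminescence of wells with medium and substrate only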
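Test system: Human STAT1-deficient U3A cells with stable STAT3-luciferase reporter | Also added: Interleukin-6, 33 ng/mL | Timing: Compound pre-incubation 1 h before IL-6, then 6 h stimulation at 37 °C | Technique: Luciferase reporter luminescence | Read-out: Percent of IL-6-only median luminescence | Benchmarks: IL-6-only wells as 100% reference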
NF-kB neuron act = NF-kB expression increase, human neuronal cells. 190,000 compounds, 1.6% hits. NF-kB reporter expression; hits give high values. fold change at 12.5 µM; in the data active means fold change above about 3.3
STAT3 blocker = inhibitors of IL-6 induced STAT3 signaling. U3A cells, IL-6 STAT3-luciferase reporter, luminescence; host cell line lacks STAT1. inhibition, % at 5.5 µM. 190,000 compounds, 0.89% hits;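 active means inhibition above the mean inhibition across all screened compounds plus 3 SD, cut at about 44% in these data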;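 further: 0% = DMSO only wells and 100% = 100 µM nifuroxazide control wells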
STAT1 act = increases IFN-gamma driven STAT1 reporter signal | NIH 3T3 STAT1-luciferase reporter, luminescence; 100% = IFN-gamma alone, no compound | activation (% of control), % at 5.5 µM | 200,000 compounds, 2.6% hits | AID 932;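 active means activation above the screen-wide mean activation plus 3 SD, cut at about 130% in these data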;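 further: raw ratio to IFN-gamma control signal so 100% means no change and 0% no light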
APP 5'UTR act = activates APP 5'UTR luciferase reporter; activation, % at 2 µM; 190,000 compounds, 1% hits; SH-SY5Y APP 5'UTR luciferase reporter, luminescence; zero percent = DMSO vehicle wells;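 active means activation above a set limit, based on mean plus 3 SD of controls, cut at about 140% in these data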
STAT1 blocker = reduces IFN-gamma driven STAT1 reporter signal | inhibition, % at 5.5 µM | 200,000 compounds, 0.35% hits | NIH 3T3 STAT1-luciferase reporter, luminescence;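 active means inhibition above a set limit, the mean inhibition across all tested compounds plus 3 SD, cut at about 34% in these data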;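 further: 0% = IFN-gamma with DMSO and 100% = IFN-gamma with 300 µM nifuroxazide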
Numbers without * were called inactive; · = no result given.

SMILES	STAT3 act	NF-kB neuron act	STAT3 blocker	STAT1 act	APP 5'UTR act	STAT1 blocker
CCOC(=O)c1c(-c2ccccc2)nc2ccc(C)cn12	114.2	2.2	-16.6	137.9*	66.0	-42.4
COc1ccccc1N1C(=O)c2ccccc2NC1c1ccncc1 (stereo not drawn)	100.5	1.15	3.7	93.2	19.6	7.4
c1ccc(OCCOc2ncnc3sccc23)cc1	98.9	2.72	3.9	131.2*	67.0	-33.8
Fc1ccccc1OCC1CCCN(Cc2nc(CC3CC3)no2)C1 (stereo not drawn)	104.9	1.06	-0.4	107.9	-17.4	-9.9
O=C(Cc1cccs1)N/N=C/C(Br)=C/c1ccccc1	107.2	1.4	-3.9	147.5*	74.3	-53.2
CCOC(=O)c1cc(-c2ccc(C)cc2)nc2nc(SC)[nH]c(=O)c12	84.9	3.99*	16.2	99.3	3.5	0.8
O=C(NC1CCCC1)c1n[nH]c2ccccc12	95.3	1.28	8.0	137.7*	69.1	-41.3
CCOC(=O)c1c(O)c2ccccc2n(CC)c1=O	102.7	1.32	-1.5	106.9	0.3	-7.6
CCC(C)N1C(=O)S/C(=C/c2ccc(N3CCOCC3)cc2C)C1=O (stereo not drawn)	103.2	0.5	1.0	132.2*	61.3	-36.4
CN(C)CCNC(=O)c1ccc(Sc2ccc(Br)cc2)c([N+](=O)[O-])c1	100.7	1.02	1.4	96.9	-19.4	1.5
CCN(CCO)Cc1cc(=O)oc2cc3c(cc12)CCC3	106.2	1.33	-1.1	98.8	-11.5	-0.9
Fc1ccc(N/N=C/C=C/c2ccccc2)c(F)c1	98.6	2.28	2.5	137.0*	53.9	-41.3
O=C1OC(Cc2ccccn2)C(O)=C1C1=NCCCN1 (stereo not drawn)	100.5	1.38	-1.7	110.4	8.4	-11.7
O=C(CCc1ccccc1)c1nnc(-c2ccccc2)o1	98.3	1.71	6.0	102.7	-16.9	-3.3
O=C(NCc1ccccn1)c1cccc(NS(=O)(=O)c2cccc(F)c2)c1	100.0	0.93	3.9	96.4	-6.2	4.1
COc1cc(SC)ccc1C(=O)Nc1c(C)cccc1C	97.3	1.19	8.6	104.8	3.1	-5.6
C=CC[n+]1c(-c2ccc(OC)cc2)csc1NNC(=O)Nc1ccccc1	81.5	1.22	23.1	83.4	7.3	13.8
COc1ccc(-c2csc(NC(=O)CC(C)C)n2)cc1	91.8	2.06	10.9	108.1	35.8	-8.8
CCc1nnc(NC(=O)c2csc3c2CCC(C)C3)s1 (stereo not drawn)	105.2	1.14	0.0	97.3	145.2*	2.8
COc1ccc(C(=O)Nc2cc(OC)cc(OC)c2)cc1	80.7	2.54	24.2	132.1*	125.0	-34.5
COCc1cc(C)nc(SCC[N+](C)(C)CC(=O)c2ccccc2)c1C#N	101.4	1.38	4.8	105.5	1.0	-8.2
CCCCCc1ccc(-c2ccc(/C=C/C(=O)O)cc2)nc1	70.7	4.57*	34.1	111.0	-20.9	-12.4
CC(=O)N[C@@H](C)C(=O)N1CCN(S(=O)(=O)c2ccc(Cl)cc2)CC1	100.1	0.95	1.5	107.1	1.2	-10.5
COc1ccccc1NS(=O)(=O)c1cccc(C(=O)N/N=C2\CC(=O)CC(C)(C)C2)c1	90.8	1.1	14.0	99.8	0.1	0.2
CC[n+]1c(/C=C2/C=C(C)CC(C)C2)sc2ccccc21 (stereo not drawn)	86.0	0.81	18.6	71.4	-8.9	29.4
SMILES	STAT3 act	NF-kB neuron act	STAT3 blocker	STAT1 act	APP 5'UTR act	STAT1 blocker
CC(=O)Nc1cccc(-c2nc3ccccc3s2)c1	101.7	3.02	3.3	147.5*	64.1	-52.7
CN(C)c1oc(-c2ccccc2F)nc1C#N	86.6	0.95	21.2	103.5	18.2	-3.9
c1ccc2c(c1)CCN(c1nc3cc4c(cc3s1)OCCO4)C2	24.3	1.05	87.8*	66.4	147.8*	36.7*
Cc1ccc2nc(NC(=S)NC(=O)c3ccco3)sc2c1	105.5	1.42	-9.6	124.7	163.4*	-23.4
CN(C)c1ccc(C(=O)/C=C/c2ccc(Br)cc2)cc1	104.3	1.13	-5.1	121.5	17.3	-24.1
Cc1ccc(O)c(C(=O)c2cnn(-c3ccccc3)c2)c1	90.6	1.84	17.9	102.2	-8.1	-2.4
O=C(CCl)Nc1cc(SCC(O)CO)cc([N+](=O)[O-])c1 (stereo not drawn)	20.5	0.15	98.5*	48.8	16.4	53.8*
O=S(=O)(c1ccc2oc3ccccc3c2c1)N1CCCC1	100.4	1.06	0.6	97.9	-12.1	2.2
CCC(=O)Nc1ccc(NC(=O)c2ccccc2Cl)nc1	100.6	2.92	2.1	115.8	17.7	-17.4
c1ccc(-c2csc(NNC3=NCCCCC3)n2)cc1	111.3	0.92	-5.0	131.9*	25.0	-34.7
Cc1ccc(-c2cn3nc(C)c(C)nc3n2)cc1	107.4	4.74*	-4.4	110.9	46.5	-13.7
O=C(Nc1nccs1)c1ccc(-c2ccc(F)cc2)o1	86.0	3.09	18.6	128.6*	156.7*	-33.1
COc1cc(CNc2ccc(CNc3ncn[nH]3)cc2)ccc1OCc1ccccc1	98.1	1.32	0.8	129.3*	7.3	-32.1
c1csc(-c2cnc3ccccc3n2)c1	102.6	2.63	1.3	128.8*	92.6	-29.1
S=c1[nH]nc(-c2cccs2)n1/N=C/c1c(Cl)cccc1Cl	99.2	1.11	3.1	97.6	1.8	1.0
COc1cccc(CC2(CO)CCCN(Cc3ccc(C)s3)C2)c1 (stereo not drawn)	111.2	1.17	-0.1	99.6	10.7	-0.5
Cc1cc(C)cc(C(=O)Nc2ccc(N3CCN(S(C)(=O)=O)CC3)cc2)c1	92.7	1.09	10.8	98.2	-4.5	0.1
Oc1ccc(-c2nccc(-c3cccs3)n2)cc1	140.2*	2.89	-46.6	140.8*	83.5	-45.8
O=C(COC(=O)CCC(=O)c1cccs1)Nc1cc(S(=O)(=O)N2CCOCC2)ccc1Cl	113.0	1.14	-15.4	97.3	-9.7	2.9
CC(=O)Nc1ccc(NC(=O)c2ccccc2S(=O)(=O)c2ccc([N+](=O)[O-])cc2)cc1	93.3	1.27	11.6	91.2	-26.9	7.8
Nc1cccc(-c2nc3ccccc3s2)c1	103.5	5.9*	-0.6	147.4*	129.6	-51.6
Cn1cc(/C=N/n2cnc3scc(-c4ccc(Cl)cc4)c3c2=O)c2ccccc21	134.8*	1.12	-40.0	99.9	-90.4	0.1
O=C(CSc1ccc2ccccc2c1)Nc1ncccn1	101.8	1.11	0.1	107.0	1.9	-7.8
CCn1nc(C)cc1C(=O)N1CCc2c([nH]c3ccccc23)C1c1cc(F)ccc1F (stereo not drawn)	150.4*	2.13	-49.4	137.0*	40.9	-43.7
Cn1c(N)c(C(=O)COc2ccc(C#N)cc2)c(=O)n(C)c1=O	90.2	1.03	18.8	102.0	-8.8	-3.6
O=S(=O)(Cc1cc(NCc2ccccc2)nc(-c2ccccn2)n1)c1ccccc1	100.5	0.83	1.7	96.7	-22.8	1.9
Cc1ccc(NC(=O)c2ccc3ccccc3n2)nc1	153.0*	6.16*	-52.5	146.6*	154.8*	-51.0
